Bioassay records deposited in PubChem by several laboratories.
m5-HT2A agonist – mouse HTR2A agonism via beta-arrestin recruitment; P35363; CHO-K1 mHTR2A beta-arrestin complementation, luminescence; percent of 30 µM serotonin response; activation, % at 7.6 µM; hit rate 0.66% among 360,000;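 active means activation above a run cutoff, the mean activation of all tested compounds plus 3 SD, cut at about 14% in these data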
CXCR6 inh – inhibitors of human CXCR6 receptor. O00574. CHO-K1 PathHunter CXCR6 beta-arrestin, luminescence. inhibition, % at 20 µM. hit rate 0.36% among 360,000. AID 602244; in the data active means inhibition above about 34%, passing the limit was not always enough;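 further: antagonist mode with CXCL16 agonist at 10 nM final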
EBI2 block – EBI2 (human) antagonism | inhibition, % at 5 µM | hit rate 0.81% among 360,000 | EBI2 beta-arrestin recruitment, luminescence, 7a,25-OHC stimulated | P32249; in the data active means inhibition above about 38%;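 further: enzyme fragment complementation signal reports receptor beta-arrestin coupling in cells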
APJ ag – activates the human apelin receptor APJ; P35414; CHO-K1 APJ PathHunter beta-arrestin, luminescence; 0% DMSO wells, 100% apelin; activation, % at 20 µM; hit rate 0.11% among 330,000;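 active means activation more than six SD over the plate average, tested at 20 µM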
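Assay system – PathHunter CHO-K1 APJ (AGTRL-1) beta-arrestin reporter cells · Compound – one dose, 20 µM compound, 1% DMSO · Timing – compound 90 min 25 °C, reagent 1 h · Measured by – luminescence from split beta-galactosidase complementation, Galacton Star/Emerald II substrate · Measure – beta-arrestin recruitment to APJ as agonist activity, luminescent signal · Benchmarks – DMSO vs Apelin-13 10 nM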
APJ antagonist – antagonists of human APJ apelin receptor | CHO-K1 APJ beta-arrestin complementation, luminescence | inhibition, % at 20 µM | P35414 | hit rate 0.32% among 330,000 | AID 2521;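 active means inhibition above about 40% at 20 µM, limit read from the data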;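 further: cells challenged with 10 nM apelin-13 agonist together with compound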
CCR6 antag – antagonists of human CCR6 receptor; CHO-K1 CCR6 PathHunter beta-arrestin, luminescence, CCL20-stimulated; inhibition, % at 20 µM; hit rate 0.49% among 340,000;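 active means compounds whose inhibition of the agonist-driven luminescence signal at 20 µM reaches about 50%, limit read from the data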;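 further: cells stimulated with CCL20 at 14 nM final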
Target sequence (P51684 whole entry, looked up): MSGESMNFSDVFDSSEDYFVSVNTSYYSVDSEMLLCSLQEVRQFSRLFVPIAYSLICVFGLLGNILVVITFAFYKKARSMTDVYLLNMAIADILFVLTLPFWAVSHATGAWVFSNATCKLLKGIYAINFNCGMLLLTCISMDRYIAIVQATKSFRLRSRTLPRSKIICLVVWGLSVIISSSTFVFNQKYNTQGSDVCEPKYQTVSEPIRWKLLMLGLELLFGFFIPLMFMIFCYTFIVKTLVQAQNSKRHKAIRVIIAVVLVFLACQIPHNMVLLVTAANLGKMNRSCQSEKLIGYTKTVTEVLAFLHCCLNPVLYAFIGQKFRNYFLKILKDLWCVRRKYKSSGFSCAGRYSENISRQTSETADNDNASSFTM
APJ antag conf – APJ receptor antagonism confirmation. shares compounds with APJ antagonist. APJ beta-arrestin recruitment, luminescence, antagonist mode. inhibition, % at 20 µM. hit rate 66% among 950; in the data active means inhibition above about 50%
Numbers stand for hits; 0 = inactive; - = no result shown. This is a sample that favours compounds with a hit; in the whole collection about 2.1% have one here.

SMILES	m5-HT2A agonist	CXCR6 inh	EBI2 block	APJ ag	APJ antagonist	CCR6 antag	APJ antag conf
CC(=O)c1ccc(N2CCN(C(=S)NCc3ccco3)CC2)cc1	0	0	0	0	44.8	0	0
O=C(O)[C@H]1CCCC[C@H]1C(=O)NCCc1ccccc1	0	0	0	0	0	0	-
COc1ccc(-c2cc3c(nn2)-c2ccccc2C3=O)cc1	0	0	51	0	40	0	143
O=C(COC(=O)c1ccncc1)c1ccc(Cl)c(Cl)c1	0	0	0	0	74	0	86
C=C(C)c1cccc(C(C)(C)NC(=O)Nc2nncs2)c1	0	0	0	0	0	0	-
COc1cc(/C=C2\SC(=S)N(NC(=O)c3ccc(O)cc3)C2=O)ccc1O	0	42	0	0	56	59	92
Cc1cccc(NC(=O)Nc2c(C)[nH]c(=O)[nH]c2=O)c1C	0	0	0	0	0	0	-
O=C(/C=C/c1ccccc1)c1ccccc1	0	0	0	0	0	0	-
CCCCc1ccc(NC(=O)Cn2c(=O)c(N3CCCCC3)c(N)n(C)c2=O)cc1	0	0	0	0	0	0	-
COc1ccc(C(C(=O)NC2CCCCC2)N2CCC3(CC2)OCCO3)cc1 (stereo not given)	0	0	0	0	0	0	-
Cn1cc(C(=O)c2ccc(Cl)cc2Cl)cc1C(=O)N/N=C(\N)COc1ccc(F)cc1	0	0	0	0	0	0	-
Fc1ccccc1N1CCN(Cc2cnc(Cl)s2)CC1	0	0	0	0	0	0	-
COc1cc(NS(=O)(=O)c2ccc(C)cc2)c2ncccc2c1	0	0	75	0	72	0	63
CCc1ccc(N2CC(C(=O)Nc3nnc(CC)s3)CC2=O)cc1 (stereo not given)	0	0	0	0	61.5	0	0
COc1ccc(/C=C2/C(=O)N(c3ccccc3)N=C2C)cc1OC	0	0	0	0	47	0	0
Cc1oc(C(C)(C)C)cc1C(=O)NC1CCN(Cc2ccccc2)CC1	0	0	0	0	0	0	-
O=C(COc1ccc(S(=O)(=O)N2CCCC2)cc1Cl)NCc1ccc2c(c1)OCO2	0	0	0	0	0	0	-
COCCN=c1scc(-c2cccs2)n1/N=C(\C)c1ccco1	0	0	0	0	0	0	-
Cc1ccccc1C(=O)NC1CCN(CC(=O)Nc2ccc(N(C)C)cc2)CC1	0	0	0	0	0	0	-
CC(C)(C)NC(=O)CSc1nc2ccccc2c(=O)[nH]1	0	0	0	0	0	0	-
CNS(=O)(=O)c1cccc(C(=O)OCC(=O)c2cc3ccccc3o2)c1	0	43.2	0	0	80.7	73.2	68.9
OC(COc1ccccc1)CN1CCN(c2ccccc2)CC1 (stereo not given)	0	0	0	-	-	0	-
CCN(CC)c1nc(C)c(C(=S)Nc2cc([N+](=O)[O-])ccc2Cl)s1	0	42.2	0	0	40.1	57.0	100.1
Cc1ccc(NC(=O)c2ccc(S(=O)(=O)NCc3ccco3)cc2)nc1	0	0	0	0	0	0	-
O=C(O)CSc1c2c(nc3cc(C(=O)Nc4cccc(C(F)(F)F)c4)ccc13)CCC2	0	0	0	0	0	0	-
SMILES	m5-HT2A agonist	CXCR6 inh	EBI2 block	APJ ag	APJ antagonist	CCR6 antag	APJ antag conf
Cc1occc1-c1nnc(SCC(=O)Nc2ccc(F)cc2)n1C	0	0	0	0	0	0	-
O=C(NCc1ccccc1)C(c1ccccc1)n1c(=O)c(-c2ccco2)nc2ccccc21 (stereo not given)	0	-	0	-	-	-	-
O=C1c2ccccc2-c2nnc(-c3ccccc3)cc21	0	0	70	0	53	56	143
O=C(C(=O)N1CCN(C(=O)c2ccco2)CC1)c1cc2ccccc2o1	0	-	0	-	-	-	-
CCOc1ccc(C(=O)NC(=S)N(Cc2ccccc2)Cc2ccccc2)cc1	0	0	0	-	-	0	-
Cc1oc(-c2cc(F)ccc2F)nc1CN1CCCN(C(=O)c2ccco2)CC1	0	0	0	0	0	0	-
Cc1ccc(Nc2cc(C)nn2-c2nc(C)cc(=O)[nH]2)cc1	0	64.2	90.0	0	86.6	82.4	108.3
O=C(NCc1ccccc1)c1ccc(Cl)cc1	-	-	-	0	0	0	-
C=CCNC(=S)N/N=C(\C)c1ccccn1	0	0	0	0	67	0	0
COc1cc(/C=C2/C(=O)N(c3cccc(Br)c3)N=C2C)cc(OC)c1O	0	59	0	0	54	72	82
O=C(NCCN1CCNC1=O)C1CCC(=O)N(CCc2ccc(Cl)cc2)C1 (stereo not given)	0	0	0	0	0	0	-
O=C(NN1C(=O)/C(=C/c2ccc(O)c(O)c2)SC1=S)c1ccccc1	0	52	0	0	48	64	106
N#CC(c1ccccc1O)N1N=C(c2ccccc2)CC1c1ccccc1 (stereo not given)	0	0	0	0	66.7	54.5	0
COc1ccc(-c2[nH]n(-c3ccc([N+](=O)[O-])cc3)c(=O)c2C=NCc2ccc(F)cc2)cc1	0	0	0	0	0	0	-
CCOc1ccc2nc(N=NC3=C(O)CC(C)(C)CC3=O)sc2c1	0	0	0	0	41.2	0	50.6
CSc1ccccc1C(=O)NC1CCCCCC1	0	0	0	0	45.6	0	0
CNS(=O)(=O)c1cccc(C(=O)OCC(=O)c2ccc(S(=O)(=O)N3CCCCC3)cc2)c1	0	0	0	0	62.1	53.2	59.5
N#CC1(NC(=O)COC(=O)c2cc(O)c3ccccc3c2O)CCCCC1	0	0	0	0	0	0	-
Cc1ccc(NS(=O)(=O)c2cc([N+](=O)[O-])ccc2N/N=C/c2sc(N3CCOCC3)nc2-c2ccccc2)c(C)c1	0	49.4	0	0	67.9	59.6	118.5
Cc1nn(-c2ccccc2)c2c1C(c1ccncc1)C(C#N)=C(N)O2 (stereo not given)	0	0	0	0	0	0	-
COc1ccc(Br)c(C(=O)Nc2nc3ccccc3[nH]2)c1	0	0	0	0	0	0	-
Cc1ccc(N(C(=O)CNC(=O)c2ccco2)C(C(=O)NCC2CCCO2)c2ccccc2)cc1C (stereo not given)	0	0	0	0	0	0	-
Nc1[nH]c2cc([N+](=O)[O-])ccc2c1-c1ccccn1	0	0	0	0	47	0	100
Cc1ccc(C(=O)COC(=O)c2ccncc2)cc1[N+](=O)[O-]	0	0	0	0	46	0	70
COCCN(C(=O)c1csnn1)C(C(=O)NC1CCCC1)c1ccccc1F (stereo not given)	0	0	0	0	52.7	0	0
CC(=O)c1ccc(C)cc1OC(=O)c1cccc(F)c1	0	0	0	0	0	0	-
CC(C)(C)C(=O)NC(=S)NNC(=O)c1ccc(-c2ccccc2)cc1	0	84.0	0	0	66.3	101.9	111.9
CCN1C(=O)/C(=C2\C=Cc3ccccc3N2CC)SC1=S	0	56.8	0	0	43.5	84.1	100.2
CC(C)(C)c1cc(Br)c(O)c(N=Nc2ccc(S(=O)(=O)N3CCOCC3)cc2)c1	0	0	0	0	43.5	52.1	0
CCOC(=O)c1c(C)nc2sc(C(=O)Nc3ccccc3)c(N)c2c1-c1ccc(OC)cc1	0	0	0	0	41.0	0	0
